NPY1 pot ag = potentiates or activates human NPY-Y1 receptor | actives 0.37% (n = 220,000) | NPY-Y1 expressing cells, potentiator/agonist activation | activation, % at 3.6 µM | AID 1304 | P25929; in the data active means activation above about 33%, passing the limit was not always enough;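 further: cells stimulated with NPY at EC10 then isoproterenol at EC100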
NPY2 pot ag = human NPY-Y2 potentiation or agonism, primary screen | actives 0.45% (n = 220,000) | AID 1359 | activation, % at 3.6 µM | cells expressing NPY-Y2, potentiator/agonist read-out | P49146; in the data active means activation above about 27%;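 further: cells stimulated with NPY near EC25 plus isoproterenol at EC100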
Furin inh = blocks human furin protease activity; purified furin, fluorogenic substrate cleavage; actives 0.061% (n = 220,000); inhibition, % at 20 µM or 30 µM; in the data active means inhibition above about 25%
KCC2 mod = modulators of human KCC2 chloride dependent transport. Q9H2X9. KCC2 cells, thallium flux FluoZin-2 fluorescence. B-score of Tl+ flux slope (higher = more flux/activation; lower = inhibition) at 10 µM. actives 2.2% (n = 190,000). AID 1456;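 active means thallium flux slope and its plate-corrected score both differing from the plate sample mean at a set confidence after two filtering rounds, in either direction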;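 further: slope of fluorescence scaled to starting intensity during 10 to 20 s after thallium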
Target sequence (Q9H2X9 whole entry, looked up): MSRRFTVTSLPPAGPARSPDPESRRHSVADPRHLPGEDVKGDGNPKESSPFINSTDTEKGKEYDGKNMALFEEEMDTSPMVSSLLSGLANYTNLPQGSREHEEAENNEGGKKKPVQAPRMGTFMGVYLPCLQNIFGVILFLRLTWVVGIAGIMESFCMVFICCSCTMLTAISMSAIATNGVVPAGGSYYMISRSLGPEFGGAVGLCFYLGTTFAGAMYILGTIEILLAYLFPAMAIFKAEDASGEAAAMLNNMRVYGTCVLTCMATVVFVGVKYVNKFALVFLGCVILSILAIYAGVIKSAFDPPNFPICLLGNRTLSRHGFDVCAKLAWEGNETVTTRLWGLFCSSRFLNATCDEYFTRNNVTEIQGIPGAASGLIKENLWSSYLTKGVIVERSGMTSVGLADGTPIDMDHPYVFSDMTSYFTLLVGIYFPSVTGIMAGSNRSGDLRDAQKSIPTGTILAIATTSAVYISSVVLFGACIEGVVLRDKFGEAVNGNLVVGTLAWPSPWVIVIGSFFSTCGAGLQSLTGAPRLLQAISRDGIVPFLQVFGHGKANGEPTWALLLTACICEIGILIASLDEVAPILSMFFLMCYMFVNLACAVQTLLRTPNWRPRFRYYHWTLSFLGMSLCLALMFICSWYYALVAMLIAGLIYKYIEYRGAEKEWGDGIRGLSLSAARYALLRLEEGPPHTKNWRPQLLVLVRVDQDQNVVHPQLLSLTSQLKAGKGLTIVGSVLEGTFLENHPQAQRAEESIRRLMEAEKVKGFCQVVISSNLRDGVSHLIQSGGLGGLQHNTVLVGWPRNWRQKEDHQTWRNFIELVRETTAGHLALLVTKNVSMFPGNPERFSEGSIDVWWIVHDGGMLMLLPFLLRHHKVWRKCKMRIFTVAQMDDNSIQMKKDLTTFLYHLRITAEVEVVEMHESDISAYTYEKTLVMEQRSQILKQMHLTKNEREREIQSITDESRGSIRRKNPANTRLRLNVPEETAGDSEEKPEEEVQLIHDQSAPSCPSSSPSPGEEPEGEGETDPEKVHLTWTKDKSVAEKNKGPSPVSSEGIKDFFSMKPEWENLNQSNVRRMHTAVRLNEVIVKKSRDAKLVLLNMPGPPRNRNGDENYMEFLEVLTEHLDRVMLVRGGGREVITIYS
NPY Y1 blocker = NPY-Y1 (human) receptor antagonism | P25929 | actives 1% (n = 200,000) | inhibition, % at 3.6 µM | HEK293-CNG Y1 cells, membrane potential fluorescence; NPY at EC95, then isoproterenol | AID 1040;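 active means inhibition above the campaign mean inhibition of all tested compounds plus 3 SD, cut at about 20% in these data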
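Material: HEK293 Y1/CNG channel cell line; also added: NPY (25 nM), isoproterenol (1 µM), Ro 20-1724 (25 µM); doses: one concentration, 3.6 µM, in 0.4% DMSO; schedule: compound incubation 1 h at room temperature, readout 45 min post-stimulation; technique: membrane potential fluorescence; measure: fluorescence ratio normalized to % inhibition between controls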
NPY Y2 blocker = blocks the human neuropeptide Y Y2 receptor. NPY-Y2 expressing cells, antagonist mode. inhibition, % at 2.7 µM. actives 0.99% (n = 140,000). AID 793; in the data active means inhibition above about 17%
NPY1 antag ctr = antagonizes human NPY-Y1, counter-screen to NPY-Y2 antagonists | shares compounds with NPY Y2 blocker | cell-based NPY-Y1 antagonism counterscreen | inhibition, % at 3.6 µM | actives 19% (n = 710); in the data active means inhibition above about 20%;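 further: cells challenged with NPY then isoproterenol with cAMP sensed through a CNG channel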
NPY2 antag conf = confirmation of human neuropeptide Y receptor Y2 antagonists; AID 1257; shares compounds with NPY Y2 blocker; inhibition, % at 2.8 µM; HEK293 NPY-Y2 CNG channel, membrane potential fluorescence; actives 32% (n = 710);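 active means mean inhibition of triplicate wells above the hit cutoff set in the primary screen, cut at about 17% in these data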
Of the large screens only hits and unclear results are named; the others gave an inactive call (follow-up assays come after a bar, where shown). The list is not random: actives were taken first. Their share in the collection is about 3.7%.

OC1(C(F)(F)F)CC(c2ccc3ccccc3c2)=NO1 (configuration not stated)	none (no result: NPY Y1 blocker, NPY Y2 blocker)
O=C(Nc1ccccc1)c1ccsc1	none
O=C(OC(C(=O)Nc1cccc(C(F)(F)F)c1)c1ccccc1)C1CCCCC1 (configuration not stated)	none
Cc1ccc(-c2nnc3sc(C4COc5ccccc5O4)nn23)cc1 (configuration not stated)	NPY Y2 blocker 18 | NPY1 antag ctr inactive | NPY2 antag conf inactive
Cc1cc(C)c2[nH]c(O)c(N=NC(=S)NCC3CCCO3)c2c1 (configuration not stated)	none
CC1(C)Cc2c(cnn2-c2ccccc2)C(=O)/C1=N\NC(=O)c1ccccc1N	none
COc1ccc(OC)c(-n2c(-c3cc(-c4ccc(F)cc4)n[nH]3)n[nH]c2=S)c1	none
Cc1nc(N2CCC(C)CC2)c2oc3ccccc3c2n1	NPY Y2 blocker 19 | NPY1 antag ctr inactive | NPY2 antag conf 36
CCn1c(/C=C/Nc2ccccc2)[n+](CC)c2cc(Cl)c(Cl)cc21	NPY Y2 blocker 35 | NPY1 antag ctr inactive | NPY2 antag conf inactive
O=C(Nc1cccn(Cc2c(Cl)cccc2Cl)c1=O)c1ccccc1Cl	NPY Y2 blocker 23 | NPY1 antag ctr inactive | NPY2 antag conf inactive
COC(=O)c1ccc2c(=O)n(CCCCCC(=O)NC(C)C)c(=O)[nH]c2c1	none (no result: NPY Y2 blocker)
CC1CCCC(NC(=O)COC(=O)CSc2ccc3ccccc3c2)C1C (configuration not stated)	NPY Y2 blocker 19 | NPY1 antag ctr 28 | NPY2 antag conf 22
CN(C)CCCSc1nc(-c2ccccc2)nc2c1CCC2	NPY Y2 blocker 21 | NPY1 antag ctr inactive | NPY2 antag conf 23
O=c1ccc(-c2ccccc2)no1	none (no result: NPY Y1 blocker, NPY Y2 blocker)
O=C1S/C(=C/c2ccc(N3CCOCC3)o2)C(=O)N1Cc1ccc(F)cc1	none (no result: KCC2 mod)
COc1cccc(C2C([N+](=O)[O-])=C(N)Oc3cc(C)oc(=O)c32)c1 (configuration not stated)	none (no result: NPY Y1 blocker, NPY Y2 blocker)
O=C(NC(=S)NCc1cccnc1)c1ccc([N+](=O)[O-])cc1	none (no result: NPY Y2 blocker)
CC(C)CCC(C)N=Cc1c(O)n(Cc2ccccc2)c(=O)c2ccccc12 (configuration not stated)	NPY Y2 blocker 21 | NPY1 antag ctr 27 | NPY2 antag conf 21
CCC1=NN2C(=N)/C(=C/c3cc(C)n(Cc4ccccc4)c3C)C(=O)N=C2S1	none (no result: NPY Y1 blocker, NPY Y2 blocker)
Cc1ccc(/C=C/C(=O)N2CCc3ccccc3C2)cc1	NPY Y2 blocker 24 | NPY1 antag ctr inactive | NPY2 antag conf inactive
Cc1nc2ccccc2cc1OCc1ccc(Cl)cc1	NPY Y2 blocker 19 | NPY1 antag ctr 22 | NPY2 antag conf 17
C=CCn1c(SC2CCOC2=O)nc2scc(C3CC3)c2c1=O (configuration not stated)	NPY Y2 blocker 45 (no result: KCC2 mod) | NPY1 antag ctr 30 | NPY2 antag conf 81
CCCn1nnnc1NC(=O)COc1ccc(Cl)c(C)c1	none
O=C1OCCC1Sc1nc2cc(Cl)ccc2s1 (configuration not stated)	NPY Y2 blocker 23 | NPY1 antag ctr inactive | NPY2 antag conf inactive
N=c1n(Cc2ccccc2)c2ccccc2n1Cc1ccccc1	NPY Y2 blocker 23 | NPY1 antag ctr inactive | NPY2 antag conf inactive
C=CCNCc1cccn1-c1sc2c(c1C#N)CCCC2	NPY Y2 blocker 18 | NPY1 antag ctr inactive | NPY2 antag conf inactive
Cc1ccc2nc(SCC(=O)N(CC(C)C)c3c(N)n(Cc4ccccc4)c(=O)[nH]c3=O)[nH]c2c1	none (no result: NPY Y1 blocker, NPY Y2 blocker)
CCCn1nnnc1NC(=O)COc1ccc(CC)cc1	NPY Y2 blocker 18 | NPY1 antag ctr inactive | NPY2 antag conf inactive
COc1ccc(C2=Nc3ccc(C)cc3C(c3ccccc3)N2CC(=O)NN)cc1 (configuration not stated)	none (no result: NPY Y2 blocker)
Cc1ccc(S(=O)(=O)N2CCCC2C(=O)Nc2nc3ccccc3s2)cc1 (configuration not stated)	none
COC(=O)c1ccc(NC(=O)Cn2nc(-c3ccncc3)nc2SCC(=O)Nc2nccs2)cc1	none
CCCCn1c(SCC(=O)N2CCN(c3ccccc3)CC2)nc2ccsc2c1=O	NPY Y2 blocker 20 | NPY1 antag ctr 25 | NPY2 antag conf inactive
COn1c(SCc2ccccc2)nc2ccccc2c1=O	none
CCCCn1c(SCC(=O)Nc2ccccc2C(F)(F)F)nc2ccsc2c1=O	NPY Y2 blocker 29 | NPY1 antag ctr inactive | NPY2 antag conf inactive
Cc1cccc(Nc2nc(NCc3ccco3)c3ccccc3n2)c1	NPY Y2 blocker 27 | NPY1 antag ctr 22 | NPY2 antag conf 20
CCCCNCc1cc(Cl)c(OCCC)c(OCC)c1	none
CC(C)(C)c1ccc(/C=C/C(=O)N2CCc3ccccc3C2)cc1	none
COc1ccc(Cn2c(/C=C/c3ccccc3)nc3ccccc32)cc1	NPY Y2 blocker 36 | NPY1 antag ctr inactive | NPY2 antag conf 24
CC(C)Cn1c(/C=C/c2ccccc2)nc2ccccc21	NPY Y2 blocker 18 | NPY1 antag ctr inactive | NPY2 antag conf inactive
C(#Cc1ccccc1)C[N+]1(CC#Cc2cccc3ccccc23)CCCC1	NPY Y2 blocker 18 | NPY1 antag ctr inactive | NPY2 antag conf inactive
Cc1ccc(Cn2ncc3c(N4CCOCC4)ncnc32)cc1	none (no result: KCC2 mod)
COc1ccc(C(C(=O)NC2CCCC2)N(C(=O)c2ccoc2C)c2ccc(C)cc2)cc1 (configuration not stated)	NPY Y2 blocker 19 (no result: KCC2 mod) | NPY1 antag ctr inactive | NPY2 antag conf inactive
CC(C)COC(=O)c1cccc2c1-c1ccccc1/C2=N\O	NPY Y2 blocker 22 | NPY1 antag ctr inactive | NPY2 antag conf 39
Cc1cc(C)n(-c2nc(C)nc(N)n2)n1	NPY Y2 blocker 20 | NPY1 antag ctr inactive | NPY2 antag conf inactive
CC(C)Nc1nnc(Sc2ccc(Cl)cc2[N+](=O)[O-])s1	NPY Y2 blocker 21 | NPY1 antag ctr inactive | NPY2 antag conf inactive
Cc1ccc(NC(=O)C(=O)NCCOc2ccc(Cl)cc2)c(C)c1	NPY Y2 blocker 21 | NPY1 antag ctr inactive | NPY2 antag conf 20
COc1ccc(C(=O)C(CN2CCOCC2)c2ccccc2)cc1F (configuration not stated)	NPY Y2 blocker 17 (no result: KCC2 mod) | NPY1 antag ctr inactive | NPY2 antag conf inactive
O=c1c2ccccc2nc(-c2ccccc2)n1CCN1CCOCC1	none
Cc1sc(NC(=O)c2ccccc2)c(C(c2ccccn2)N2CCN(CCO)CC2)c1C (configuration not stated)	none
C=CCn1c(SCC(=O)N2CCc3ccccc3C2)nc2sc(C)c(C)c2c1=O	NPY Y2 blocker 19 | NPY1 antag ctr inactive | NPY2 antag conf inactive
O=c1c2ccccc2nc2c3ccccc3c(NCCN3CCOCC3)nn12	NPY Y2 blocker 20 | NPY1 antag ctr inactive | NPY2 antag conf 25
Cc1cc(/C=N/n2cnnc2)c(C)n1-c1ccc(OCc2ccc(Cl)cc2Cl)cc1	NPY Y2 blocker 22 | NPY1 antag ctr 21 | NPY2 antag conf 24
